# Assay results: ChEMBL document CHEMBL1121765, “3-Phenylpiperidines. Central dopamine-autoreceptor stimulating activity” (1981)
# The source made the active and inactive calls. No cut-off for these calls is given here.
# How the values were obtained:
# Rattus norvegicus [1] = assay: Motor activity in reserpinized rats when 100 umol/kg was administered subcutaneously; type: functional
# Summary of the method: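 Rats pretreated ip with reserpine (10 mg/kg) 6 h before testing; compound given sc in neck region, rats placed singly in photocell motility meters immediately after and motor activity recorded for 60 min, testing between 1 and 6 p.m.; saline controls; gross behaviour observed.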
# [2] = target: T1, Dopamine receptor (Rattus norvegicus) (UniProt P25115+P19020+P30729+P18901+P61169); assay: Dopamine receptor activation in limbic system of reserpinized rat; Inactive at >45 uM/Kg.; type: tissue-based
# [3] = target: T1, Dopamine receptor (Rattus norvegicus); assay: Dopamine receptor activation in striatum of reserpinized rat; Inactive at >45 uM/Kg.; type: tissue-based
# [4] = target: T1, Dopamine receptor (Rattus norvegicus); assay: Evaluation for Dopamine receptor activation in limbic system of reserpinized rat; type: tissue-based
# [5] = target: T1, Dopamine receptor (Rattus norvegicus); assay: Evaluation of Dopamine receptor activation in striatum of reserpinized rat; type: functional, tissue-based
# Rattus norvegicus [6] = assay: Motor activity in reserpinized rats when 2 umol/kg was administered subcutaneously
SMILES,ED50 [2],ED50 [3],other results
Br.CCCN1CCCC(c2cccc(O)c2)C1 (centres undefined),–,–,Motor activity (Rattus norvegicus [1]): 55
CCCN1CCCC(c2cccc(N)c2)C1 (centres undefined),inactive,inactive,–
CCCN1CCCC(c2ccc(O)cc2)C1 (centres undefined),inactive,inactive,–
Oc1cccc(C2=CN3CCC2CC3)c1,inactive,inactive,–
CCCN1CCCCC(c2cccc(O)c2)C1 (centres undefined),inactive,inactive,–
Oc1cccc(C2CN3CCC2CC3)c1 (centres undefined),inactive,inactive,–
CCCNCCc1cccc(O)c1,–,–,ED50 [4]: 0.9 µmol/kg; ED50 [5]: 0.8 µmol/kg
CC(C)N1CCC(c2cccc(O)c2)C1 (centres undefined),inactive,inactive,–
CC(C)(C)CN1CCCC(c2cccc(O)c2)C1 (centres undefined),–,–,ED50 [5]: > 2.8 µmol/kg
CCCN1CCCC(c2cccc(C#N)c2)C1 (centres undefined),inactive,inactive,–
Oc1cccc(-c2cccnc2)c1,inactive,inactive,–
CN1CCCC(c2cccc(O)c2)C1 (centres undefined),–,–,ED50 [5]: 2.5 µmol/kg
CCCN1CCCC(c2cccc(C(=O)OC)c2)C1 (centres undefined),inactive,inactive,–
CCCN1CCCC(c2cccc(OC)c2)C1 (centres undefined),inactive,inactive,–
Br.CCCN1CCCC(c2ccc(O)c(O)c2)C1 (centres undefined),–,–,Motor activity (Rattus norvegicus [1]): 522
CCCCCN1CCCC(c2cccc(O)c2)C1 (centres undefined),–,–,ED50 [5]: 0.9 µmol/kg
CCCN1CCCC(c2cccc(C(N)=O)c2)C1 (centres undefined),inactive,inactive,–
CCCN1CCC(c2cccc(O)c2)C1 (centres undefined),–,–,ED50 [4]: 45 µmol/kg; ED50 [5]: 45 µmol/kg
CCCN1CCCC(c2ccccc2O)C1 (centres undefined),inactive,inactive,–
Oc1cccc(C2CCNC2)c1 (centres undefined),inactive,inactive,–
Oc1cccc(C2CCCN(Cc3ccccc3)C2)c1 (centres undefined),–,–,ED50 [5]: 24 µmol/kg
CCCN1CCCC(c2cccc(CO)c2)C1 (centres undefined),inactive,inactive,–
CCCN1CCCC(c2ccccc2)C1 (centres undefined),inactive,inactive,–
CN1CCc2cccc3c2[C@H]1Cc1ccc(O)c(O)c1-3 [APOMORPHINE],–,–,Motor activity (Rattus norvegicus [6]): 624
Oc1cccc(C2CCCN(C3CCCCC3)C2)c1 (centres undefined),–,–,ED50 [5]: 45 µmol/kg
CCCN1CCCC(c2cccc(C)c2)C1 (centres undefined),inactive,inactive,–
